Test results as given in ChEMBL document CHEMBL3758104, “Reinvestigating Old Pharmacophores: Are 4-Aminoquinolines and Tetraoxanes Potential Two-Stage Antimalarials?” (J Med Chem, 2016).
pIC50: −log10 of the molar value. Active and inactive are the calls of the source. The rule behind the calls is not given here.

Experiments:
[1] = Half life in human liver microsomes at 1 uM by LC-MS/MS analysis; format: ADME
HepG2 = experiment: Cytotoxicity against human HepG2 cells after 48 hrs by MTT assay; format: cell-based; conditions: HepG2, 48 h
Plasmodium berghei [2] = experiment: Antimalarial activity against Plasmodium berghei ANKA infected in C57Bl6 mouse at 10 mg/kg/day, po on days 3 to 5 by Thompson test; format: functional
Plasmodium berghei [3] = experiment: Antimalarial activity against Plasmodium berghei ANKA infected in C57Bl6 mouse at 20 mg/kg/day, po on days 3 to 5 by Thompson test; format: functional
Plasmodium falciparum [4] = experiment: Antimalarial activity against chloroquine-susceptible Plasmodium falciparum D6 after 48 hrs by [3H]hypoxanthine incorporation assay; format: functional, organism-based
Method in brief: (§1)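 P. falciparum D6 (Sierra I/UNC clone), W2 (Indochina I clone), TM91C235 (South-East Asian clone) cultured with compound; growth inhibition by [3H]hypoxanthine incorporation (modified Desjardins/Milhous method). Chloroquine, mefloquine, artemisinin as positive controls. IC50 in nM; technical triplicates, curve fits R2 0.96–1.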

Plasmodium falciparum [5] = experiment: Antimalarial activity against mutidrug resistant Plasmodium falciparum TM91C235 after 48 hrs by [3H]hypoxanthine incorporation assay; format: functional, organism-based; method in brief: as §1
Plasmodium falciparum [6] = experiment: Antimalarial activity against chloroquine-resistant Plasmodium falciparum W2 after 48 hrs by [3H]hypoxanthine incorporation assay; format: functional, organism-based; method in brief: as §1
[7] = Half life in mouse liver microsomes at 1 uM by LC-MS/MS analysis; format: ADME
[8] = Selectivity index, ratio of IC50 for human HepG2 cells to IC50 for chloroquine susceptible Plasmodium falciparum D6; format: toxicity, cell-based; conditions: read-out: Ratio IC50
Mus musculus = experiment: Toxicity in Plasmodium berghei ANKA infected C57Bl6 mouse at 160 mg/kg/day, po administered for 3 days measured 2 times a day for 31 days; format: organism-based; conditions: in vivo, 744 h
Plasmodium berghei [9] = experiment: Antimalarial activity against Plasmodium berghei ANKA infected in C57Bl6 mouse at 160 mg/kg/day, po measured on day 3 to 5 by Thompson test; format: functional
Plasmodium berghei [10] = experiment: Antimalarial activity against Plasmodium berghei ANKA infected in C57Bl6 mouse at 80 mg/kg/day, po measured on day 3 to 5 by Thompson test; format: functional
Plasmodium berghei [11] = experiment: Antimalarial activity against Plasmodium berghei ANKA infected in C57Bl6 mouse at 40 mg/kg/day, po on days 3 to 5 by Thompson test; format: functional
Plasmodium berghei [12] = experiment: Antimalarial activity against Plasmodium berghei ANKA infected in po dosed C57Bl6 mouse administered on day 3 to 5 by Thompson test; format: functional
Method in brief: (§2)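 Modified Thompson test: C57Bl6 female mice inoculated intraperitoneally on day 0 with 1×10^6 P. berghei ANKA-infected erythrocytes; compound suspended in 0.5% hydroxyethylcellulose–0.1% Tween 80, given orally once daily on days 3, 4 and 5 post infection. Parasitemia by Giemsa-stained thin tail-blood smears on days 0, 3, 6, 10, 13, 17, 20, 24, 27, 31. Cure = survival without parasitemia to day 31.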

[13] = Inhibition of beta hematin formation measured as hemin equivalent after 18 hrs; format: physicochemical
Method in brief: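 Hemin (16 mM in DMSO) mixed with compound at 0.125–5 mol equiv to hemin, plus water and 8 M acetate buffer pH 5.2, 25% DMSO final. Incubated 18 h at 37 °C. Pellet washed with DMSO, dissolved in 0.1 M NaOH, absorbance read at 405 nm (corrected at 670 nm) against a hemin calibration.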

[14] = Octanol-water partition coefficient, logP of the compound; format: physicochemical
hERG (KCNH2) = hERG (KCNH2) (Homo sapiens, UniProt Q12809); experiment: Inhibition of human ERG expressed in CHO cells at 5 uM by patch plate method; format: cell-based; conditions: CHO cells that express human ERG
Chain of hERG (KCNH2) (Q12809 whole entry): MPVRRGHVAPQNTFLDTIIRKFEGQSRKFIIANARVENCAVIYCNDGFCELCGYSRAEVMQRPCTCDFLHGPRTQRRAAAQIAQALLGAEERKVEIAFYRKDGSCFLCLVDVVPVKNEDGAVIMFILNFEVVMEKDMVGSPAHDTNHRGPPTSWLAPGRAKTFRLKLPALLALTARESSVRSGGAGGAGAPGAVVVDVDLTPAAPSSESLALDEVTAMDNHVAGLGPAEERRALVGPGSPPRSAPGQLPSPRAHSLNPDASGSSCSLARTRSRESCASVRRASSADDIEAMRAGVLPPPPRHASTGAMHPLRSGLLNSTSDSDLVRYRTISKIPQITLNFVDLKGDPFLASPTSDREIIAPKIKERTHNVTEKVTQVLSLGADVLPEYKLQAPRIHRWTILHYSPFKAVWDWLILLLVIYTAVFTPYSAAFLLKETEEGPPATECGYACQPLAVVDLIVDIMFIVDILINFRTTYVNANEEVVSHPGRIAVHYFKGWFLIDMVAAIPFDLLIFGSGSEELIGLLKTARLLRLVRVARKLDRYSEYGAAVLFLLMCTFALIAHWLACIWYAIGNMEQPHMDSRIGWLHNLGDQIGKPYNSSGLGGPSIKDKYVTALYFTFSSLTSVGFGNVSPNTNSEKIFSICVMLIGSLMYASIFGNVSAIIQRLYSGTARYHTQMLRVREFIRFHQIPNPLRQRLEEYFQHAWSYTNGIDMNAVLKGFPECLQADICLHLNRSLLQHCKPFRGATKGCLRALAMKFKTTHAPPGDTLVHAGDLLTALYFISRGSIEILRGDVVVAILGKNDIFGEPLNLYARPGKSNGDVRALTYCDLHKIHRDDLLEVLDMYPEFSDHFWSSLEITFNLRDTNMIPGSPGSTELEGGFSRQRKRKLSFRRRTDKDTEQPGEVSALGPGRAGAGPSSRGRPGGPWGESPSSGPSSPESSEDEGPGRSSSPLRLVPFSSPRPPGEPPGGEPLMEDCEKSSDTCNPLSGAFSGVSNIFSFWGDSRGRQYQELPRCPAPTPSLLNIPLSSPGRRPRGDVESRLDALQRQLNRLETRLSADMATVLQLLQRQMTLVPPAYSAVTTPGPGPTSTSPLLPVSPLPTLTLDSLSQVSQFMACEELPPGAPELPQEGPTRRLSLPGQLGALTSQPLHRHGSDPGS

[15] = molecular target: Voltage-gated inwardly rectifying potassium channel KCNH2 (Homo sapiens, UniProt Q12809); experiment: Inhibition of human ERG expressed in CHO cells by patch plate method; format: cell-based
Chain of Voltage-gated inwardly rectifying potassium channel KCNH2 (Q12809 whole entry): as above

Salmonella typhimurium [16] = experiment: Mutagenic activity in Salmonella typhimurium TA98 at 500 ug/ml by Ames test in absence of S9 fractions; format: toxicity, organism-based; conditions: salmonella enterica subsp. enterica serovar typhimurium
Method in brief: (§3)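 Ames test in Salmonella typhimurium TA98 and TA100 at 500 μg/mL, with and without S9.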

Salmonella typhimurium [17] = experiment: Mutagenic activity in Salmonella typhimurium TA100 at 500 ug/ml by Ames test in absence of S9 fractions; format: toxicity, organism-based; conditions: salmonella enterica subsp. enterica serovar typhimurium; method in brief: as §3
Plasmodium berghei [18] = experiment: Antimalarial activity against sporozoite stage of Plasmodium berghei infected in human Huh7 cells assessed as inhibition of parasite infection pre-incubated for 24 hrs followed by parasite infection measured after 48 hrs by bioluminescence assay; format: functional, organism-based; conditions: Huh-7
Salmonella typhimurium [19] = experiment: Mutagenic activity in Salmonella typhimurium TA98 at 500 ug/ml by Ames test in presence of S9 fractions; format: toxicity, organism-based, S9 Fraction; conditions: salmonella enterica subsp. enterica serovar typhimurium; method in brief: as §3
Salmonella typhimurium [20] = experiment: Mutagenic activity in Salmonella typhimurium TA100 at 500 ug/ml by Ames test in presence of S9 fractions; format: toxicity, organism-based, S9 Fraction; conditions: salmonella enterica subsp. enterica serovar typhimurium; method in brief: as §3
Plasmodium berghei [21] = experiment: Antimalarial activity against Plasmodium berghei ANKA infected in C57Bl6 mouse assessed as reduction of parasitemia at 20 mg/kg/day, po administered for day 3 to 5 measured on day 6 by Thompson test; format: functional, organism-based; method in brief: as §2
Plasmodium berghei [22] = experiment: Antimalarial activity against Plasmodium berghei ANKA infected in C57Bl6 mouse assessed as curative effect at 20 to 40 mg/kg/day, po administered for day 3 to 5 by Thompson test
Plasmodium berghei [23] = experiment: Antimalarial activity against sporozoite stage of Plasmodium berghei infected in human Huh7 cells assessed as remaining parasite infection at 5 uM pre-incubated for 24 hrs followed by parasite infection measured after 48 hrs by bioluminescence assay; conditions: Huh-7
Plasmodium falciparum [24] = experiment: Antimalarial activity against 4th to 5th gametocyte stage of Plasmodium falciparum 3D7elo1-pfs16-CBG99 assessed as inhibition of gametocyte viability by luciferase reporter gene assay; format: functional, organism-based
Method in brief: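 Stage IV–V gametocytes of luciferase-expressing 3D7elo1-pfs16-CBG99 strain (CBG99 under pfs16 promoter); luciferase activity as viability read-out. Viability = 100×(treated−blank)/(untreated−blank), blank = 100 nM epoxomicin-treated sample. Epoxomicin and dihydroartemisinin as positive controls. IC50 from nonlinear regression of dose–response; mean of three experiments in duplicate.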

Plasmodium berghei [25] = experiment: Antimalarial activity against sporozoite stage of Plasmodium berghei infected in human Huh7 cells assessed as remaining parasite infection at 10 uM pre-incubated for 24 hrs followed by parasite infection measured after 48 hrs by bioluminescence assay; conditions: Huh-7

**Q.** What does the source list for CC(CCNCC12CC3CC(CC(C3)C1)C2)Nc1ccnc2cc(Cl)ccc12 (stereo not given)?
**A.** half-life at 1 µM [1]: 1 h; pIC50 (HepG2): 5.52; MST (Plasmodium berghei [2]): 13 days; MST (Plasmodium berghei [3]): 15.2 days; pIC50 (Plasmodium falciparum [4]): 8.00; pIC50 (Plasmodium falciparum [5]): 8.00; pIC50 (Plasmodium falciparum [6]): 8.00; half-life at 1 µM [7]: 1 h; selectivity ratio [8]: 305; Activity (Mus musculus): Non-toxic; MST (Plasmodium berghei [9]): >31 days; MST (Plasmodium berghei [10]): >31 days; MST (Plasmodium berghei [11]): 17.2 days; Activity (Plasmodium berghei [12]): Dose dependent effect; MAC (Plasmodium berghei [12]): 10 mg/kg/day; MCD (Plasmodium berghei [12]): 80 mg/kg/day; IC50 [13]: 1.84 equiv; logP [14]: 3.85; inhibition at 5 µM (hERG (KCNH2)): 11.7%; pIC50 [15]: < 5.30; Activity (Salmonella typhimurium [16]): Non-toxic; Activity (Salmonella typhimurium [17]): Non-toxic; pIC50 (Plasmodium berghei [18]): 6.00; Activity (Salmonella typhimurium [19]): Non-toxic; Activity (Salmonella typhimurium [20]): Non-toxic; Activity (Plasmodium berghei [21]): Active; Activity (Plasmodium berghei [22]): inactive; % infection at 5 µM (Plasmodium berghei [23]): 0.1%

**Q.** With C[C@H]1[C@@H](O)O[C@@H]2O[C@@]3(C)CC[C@H]4[C@H](C)CC[C@@H]1[C@@]24OO3 [ARTENIMOL] as the compound, how does the pIC50 (Plasmodium falciparum [24]) read?
**A.** 6.36

**Q.** With COc1cc(NC(C)CCCN)c2ncccc2c1 (stereo not given) [PRIMAQUINE] as the compound, how does the % infection at 10 µM (Plasmodium berghei [25]) read?
**A.** 62%
